One test has as its system Saccharomyces cerevisiae. The experiment in a line: Anti-prion activity against [URE3] protein in Saccharomyces cerevisiae SB34 at 100 uM measured after 24 hrs by fluorimetry analysis. The procedure, abridged:
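Whole-cell yeast assay for curing of the [URE3] prion at a single concentration of 100 μM, scored as yes/no curing. Guanabenz was run as the positive control.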

Test [1] can be described thus: Anti-prion activity against [PSI+] protein in Saccharomyces cerevisiae STRg6 measured after 24 hrs by fluorimetry analysis. The procedure, abridged:
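Whole-cell yeast assay for curing of the [PSI+] prion, which depends on compound uptake across the cell membrane. EC50 (μM) reported ± SE. Guanabenz was run as the positive control.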

Active and inactive are the calls of the source. No cut-off for these calls is given here.

On to `COC1=C(c2cc(Br)c(O)c(Br)c2)[C@H](Cc2cc(Br)c(OC)c(Br)c2)OC1=O`, for which the outcome in the test on Saccharomyces cerevisiae was Active. Besides, the EC50 – broadly, the concentration at which the effect is half-maximal – in test [1] was 67 µM.

Consider `COc1ccc(C[C@@H]2OC(=O)C(O)=C2c2cc(Br)c(O)c(Br)c2)cc1Br`, for which, in the test on Saccharomyces cerevisiae, the result was Active. In test [1], this molecule registered a half-maximal effective concentration (EC50) of 23 µM.

As to `COc1c(Br)cc(C[C@@H]2OC(=O)C(O)=C2c2cc(Br)c(O)c(Br)c2)cc1Br`, the outcome in the test on Saccharomyces cerevisiae was Active. The same molecule gave a 50% effective concentration (EC50) in test [1] of 34 µM.

Regarding `COC1=C(c2cc(Br)c(O)c(Br)c2)[C@H](Cc2ccc(OC)c(Br)c2)OC1=O`, the outcome with Saccharomyces cerevisiae was Active. In test [1], this molecule yielded an EC50 of 65 µM.

As for `COc1c(Br)cc(C[C@H](O)C(=O)c2cc(Br)c(O)c(Br)c2)cc1Br`, the result with Saccharomyces cerevisiae was Active. In test [1], it took 33 µM to reach a half-maximal effect (EC50).

In the case of `COc1ccc(C[C@H](O)C(=O)c2cc(Br)c(O)c(Br)c2)cc1Br`, the result in the test with Saccharomyces cerevisiae was Active. The molecule also showed an EC50 in test [1] of 29 µM.

Turning to `N=C(N)N/N=C/c1c(Cl)cccc1Cl` [GUANABENZ], the outcome with Saccharomyces cerevisiae was Active. This molecule displayed an EC50 in test [1] of 26 µM.

Source of the values: ChEMBL document CHEMBL4321801, “Anti-prion Butenolides and Diphenylpropanones from the Australian Ascidian Polycarpa procera” (J Nat Prod, 2019).
